The source of these data is paper PMC3835402 (Molecular bioSystems, 2010).

“Also recorded” adds a separate entry of the source.

One assay addresses T1, endogenous ER-α (Homo sapiens, UniProt P03372).
T1 sequence (P03372 1-595): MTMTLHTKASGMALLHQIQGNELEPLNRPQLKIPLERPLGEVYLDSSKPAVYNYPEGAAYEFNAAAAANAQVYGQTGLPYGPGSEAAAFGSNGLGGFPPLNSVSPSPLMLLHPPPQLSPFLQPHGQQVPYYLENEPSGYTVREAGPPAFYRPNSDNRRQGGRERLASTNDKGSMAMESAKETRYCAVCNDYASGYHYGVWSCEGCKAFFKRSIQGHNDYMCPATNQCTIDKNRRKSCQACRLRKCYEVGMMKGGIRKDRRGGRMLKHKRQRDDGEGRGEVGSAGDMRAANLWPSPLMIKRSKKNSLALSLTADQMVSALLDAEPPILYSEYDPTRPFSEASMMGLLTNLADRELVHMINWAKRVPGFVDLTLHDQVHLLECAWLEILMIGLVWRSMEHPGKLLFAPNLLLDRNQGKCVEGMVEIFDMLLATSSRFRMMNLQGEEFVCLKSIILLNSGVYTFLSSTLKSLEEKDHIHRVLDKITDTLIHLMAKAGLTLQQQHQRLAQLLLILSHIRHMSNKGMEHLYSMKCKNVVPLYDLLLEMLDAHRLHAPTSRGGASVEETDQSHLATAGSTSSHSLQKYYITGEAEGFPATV
As to the kind of experiment: ER degradation in MCF7 cells by western blotting. The note with it: western blot; for ER level on treatment with 13 and the proteasome inhibitor epoxomicin: Fig. 4A. It is filed as cell-based. (In general: A western blot detects proteins with antibodies after separation by electrophoresis.)

For another assay, the target named is T2, ER (Homo sapiens, UniProt P03372).
T2 sequence (P03372 1-595): T1 sequence (P03372 1-595)
As to the kind of experiment: ER immunofluorescence in MCF7 cells. It is filed as cell-based. The conditions noted are these: ER green, DAPI blue, compared to controls, Fig. 4C. Put shortly: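 MCF7 on ethanol/UV-sterilized coverslips, attached 24 h, then kept in phenol-red-free RPMI with 5% charcoal/dextran FBS. Test compound diluted in that medium, applied as for the western blots. Fixed in 4% PFA, permeabilized with 0.2% Triton X. Blocked in 10% goat serum/0.1% BSA in PBST. Anti-ER 1 h at 37°C, then Alexa Fluor 488 secondary 30 min. DAPI mount, inverted fluorescence microscopy.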

In a further assay the test system is MCF7 cells. As to the kind of experiment: Cell viability assay by MTS. Type of assay: cell-based, human. The conditions noted are these: 48 hour treatment, Fig. 5B. The essentials: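 MCF7 seeded at 5 × 10³ cells in RPMI 1640 with 10% FBS overnight, then switched to 5% charcoal-dextran FBS RPMI for 24 h before dosing. Test compound was added in DMSO vehicle for 48 h. Viability was read by MTS (CellTiter 96 AQueous One) absorbance at 490 nm. IC50 was fitted by nonlinear sigmoid dose-response regression from at least triplicate results.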

In the case of `CC[C@H](C)[C@H](NC(=O)[C@H]([C@@H](C)CC)N(C)C(C)=O)C(=O)N[C@H](C(=O)N[C@@H](CC(C)C)C(=O)[C@@]1(C)CO1)[C@@H](C)O` [epoxomicin, reference compound], the “ER level on treatment with 13 and the proteasome inhibitor epoxomicin” value at endogenous ER-α was “accumulation of the ER”. Also, the “ER level by immunofluorescence” value at ER was “causes the accumulation of the ER”.
With “-Leu-Ala-Nle-Leu-Tyr-Ile-OBzl [compound 17]”, the “ER level by immunofluorescence” value at ER is “does not cause ER degradation”.
With “-Leu-Ala-Pro^OH-Tyr-Ile-OBzl [compound 12]”, the “ER degradation, dependence on the hydroxyproline residue (pVHL recognition)” value on endogenous ER-α (Fig. 4B (text says Fig 4C)) is recorded as “effectively causes ER degradation”.
“-Leu-Ala-Pro^OH-Tyr-Ile-OBzl [compound 13]”: the “time-dependent ER degradation, treated once” value on endogenous ER-α (between 48 and 72 hours, Fig. 3D) was “stable between 48 and 72 hours”. The “ER level on treatment with 13 and the proteasome inhibitor epoxomicin” value on endogenous ER-α was “proteasome-dependent”. Also, the “ER degradation at even lower doses” value at endogenous ER-α (data not shown) was “degraded the ER most effectively”. Besides, in the assay on MCF7 cells, the “inhibition of proliferation of MCF7 cells” value is listed as “best efficacy; also recorded: most effective”.
As to “-Leu-Ala-Pro^OH-Tyr-Ile-OBzl [compound 15]”, on endogenous ER-α (50 μM, 48 hour treatment, Fig. 3B), the “ER degradation at the highest concentration examined” value was “all PROTACs but 15 showed significant ER degradation”.
